Rows were chosen to be rich in hits. Some 1.9% of all compounds tested hit in one or more screens of this group.
FAS-TE inh – inhibitors of human fatty acid synthase thioesterase domain; P49327; recombinant FAS-TE, OMFH fluorogenic substrate, fluorescence endpoint; inhibition, % at 15 µM; 0.67% of 360,000 active;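 active means compounds whose normalised, plate-corrected inhibition of enzyme fluorescence in the single-dose primary screen is 50% or more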
STEP block – inhibitors of human striatal-enriched phosphatase STEP; recombinant STEP, OMFP fluorogenic substrate, fluorescence; inhibition, % at 20 µM; 0.25% of 360,000 active; AID 588621;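 active means inhibition at 20 µM, scaled per plate between control wells, above about 37%, limit read from the data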
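Test system: STEP tyrosine phosphatase / Reagent: OMFP at 25 µM / Doses: 20 µM, 1% DMSO / Read-out: percent inhibition scaled to no-enzyme and uninhibited-enzyme controls, plate-pattern corrected / Detection: FITC-channel fluorescence of OMFP product / Medium: Bis-Tris buffer pH 6.0, 2.5 mM DTT, 0.005% Tween 20 / Schedule: 20 min at room temperature, dark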
SUMO1 PPI mod – alters human SUMO1 binding to SIM partners | P63165 | SUMO1 binding to a labelled peptide, TR-FRET, 1 h | inhibition, % at 20 µM | 0.33% of 360,000 active; in the data active means inhibition above about 37%
Target sequence (P63165 whole entry, looked up): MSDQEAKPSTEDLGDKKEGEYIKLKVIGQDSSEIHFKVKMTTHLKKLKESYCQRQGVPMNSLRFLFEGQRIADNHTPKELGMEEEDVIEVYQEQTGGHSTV
Scp1 inh – blocks human Scp-1 phosphatase activity. Q9GZU7. Recombinant Scp1, phosphopeptide, malachite green phosphate absorbance. inhibition, % at 20 µM. 0.88% of 340,000 active;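 active means inhibition above about 50% at 20 µM, limit read from the data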
Target sequence (Q9GZU7 76-261 limits assumed): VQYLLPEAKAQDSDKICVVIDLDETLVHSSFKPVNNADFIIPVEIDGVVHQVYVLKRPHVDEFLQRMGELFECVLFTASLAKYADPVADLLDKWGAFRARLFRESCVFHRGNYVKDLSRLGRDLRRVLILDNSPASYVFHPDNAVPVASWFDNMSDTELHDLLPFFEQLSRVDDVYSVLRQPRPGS
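Times: enzyme reaction 45 min at room temperature, colour 5 min, stabilisation 30 min. Material: SCP-1 catalytic fragment, aa 76-261. Medium: Acidic Tris acetate buffer with magnesium and detergent. Signal: colorimetric free-phosphate detection, absorbance 630 nm. Read-out basis: % inhibition of SCP-1 phosphate liberation. Reagent: Phosphorylated 17-residue peptide substrate.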
LMPTP block – LMPTP (human) inhibition | recombinant LMPTP-A, OMFP fluorogenic substrate, fluorescence intensity | inhibition, % at 20 µM | 0.22% of 360,000 active | AID 651560;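 active means compounds that cut the enzyme signal by at least half of the control window in the single-dose screen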
Target sequence (P24666 whole entry, looked up): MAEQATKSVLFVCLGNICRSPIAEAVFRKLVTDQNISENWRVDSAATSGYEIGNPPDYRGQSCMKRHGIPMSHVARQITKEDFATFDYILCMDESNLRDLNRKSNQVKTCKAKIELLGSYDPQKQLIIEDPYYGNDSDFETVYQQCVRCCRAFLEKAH
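Assay system: LMPTP-A phosphatase enzyme | Input: 0.625 nM enzyme | Also added: Fluorogenic phosphatase substrate OMFP at 400 µM final | Compound dosing: One test concentration per compound, 20 µM, with 3% DMSO overall | Schedule: 50 min enzyme reaction at room temperature, protected from light | Signal: Fluorescence intensity | Benchmarks: no-enzyme and uninhibited controls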
Of the large screens only hits and unclear results are named; the others gave an inactive call; ! = not confirmed by another sample.

CC1CCCCC1NC(=O)COC(=O)c1c2c(nc3ccccc13)/C(=C/c1ccco1)CC2 (configuration not stated)	Scp1 inh 68
CCOC(=O)N1CCN(C(C(=O)NC2CCCC2)C(C)C)CC1 (configuration not stated)	none (no result: FAS-TE inh, STEP block, Scp1 inh)
CCOC(=O)N1CCC(N(CCN(C)C)C(=S)Nc2ccccc2OC)CC1	none
Cc1coc2c1C(=O)C(=O)c1c-2ccc2c(C)cccc12	FAS-TE inh 74
O=c1c(O)cccc2cc(O)c(O)c(O)c12	STEP block 98, SUMO1 PPI mod 104, Scp1 inh 73, LMPTP block 90
CCn1cc(C(=O)O)c(=O)c2cnc(N3CCN(C(=S)NC(=O)c4ccc(Cl)cc4Cl)CC3)nc21	LMPTP block 51.2
COc1ccc(S(=O)(=O)N2Cc3ccccc3CC2C(=O)Nc2ccc3c(c2)OCO3)cc1 (configuration not stated)	none
C/C=C\C=C/C(=O)Nc1cccc(C2=NOC3(C2)C[C@@H](C(N)=O)N(C(=O)/C=C/C=C\C)C3)c1 (some centres not stated)	SUMO1 PPI mod 95, Scp1 inh 80
C=CCc1cccc2cc(C(=O)NCc3cccnc3)c(=O)oc12	LMPTP block 52
C=CCNc1ncnc2c1ncn2[C@H]1CN(Cc2cccc3ccccc23)C[C@@H](CO)O1	none (no result: Scp1 inh)
COc1cc(OC)cc(C(=O)NN(CCC#N)C2=NS(=O)(=O)c3ccccc32)c1	none
Cc1cccc(NC(=O)C(=O)NCC2CCCN2S(=O)(=O)c2cccs2)c1 (configuration not stated)	none (no result: Scp1 inh)
O=CN/N=C/c1c(O)ccc2ccccc12	none
CSCCC(NS(=O)(=O)c1ccccc1F)C(=O)OCc1ccccc1Cl (configuration not stated)	none
CSc1nc2ccc3nc(NC(=O)c4cccs4)sc3c2s1	SUMO1 PPI mod 44
COC(=O)C1=C(C(=O)OC)[C@@H]2Nc3ccccc3[C@@]23C[C@@H](C(=O)OC)N=C3N1	none
CCCCn1c(N)c(S(=O)(=O)c2ccc(C)cc2)c2nc3ccccc3nc21	SUMO1 PPI mod 39
COc1cccc(/C=N/NC(=O)c2cc3c(OC)cccc3[nH]2)c1O	SUMO1 PPI mod 51
CCn1cc(C(=O)O)c(=O)c2cc(F)c(N3CCN(C(=S)NC(=O)c4ccc(F)cc4)CC3)cc21	LMPTP block 68
Cc1ccccc1NC1=C/C(=N\S(=O)(=O)c2ccc(C(=O)O)cc2)c2ccccc2C1=O	SUMO1 PPI mod 69
Nc1cc2[nH]c(=O)c3ccccc3c2cc1[N+](=O)[O-]	SUMO1 PPI mod 50.2
O=S1(=O)C[C@@H](N2CCC(Cc3ccccc3)CC2)[C@H](COCc2ccccc2)N1	none (no result: Scp1 inh)
CCN(CC)Cc1cc(Nc2c3ccccc3nc3c4ccccc4n(C)c23)cc(CN(CC)CC)c1O	LMPTP block 77
Nc1nccnc1C(=O)OCC(=O)Nc1ccc2[nH]c(=O)[nH]c2c1	SUMO1 PPI mod 80.2
COc1ccc2nc(NC(=O)CSC(C)C(=O)Nc3cc(C)on3)sc2c1 (configuration not stated)	none
COC(=O)c1ccc(NC(=O)CSc2nc(=O)n3cccc(C)c3n2)cc1	none
COC(=O)[C@]12CCCCC=C1N(Cc1ccc3c(c1)OCO3)C(=O)[C@H](CC(=O)NCC13CC4CC(CC(C4)C1)C3)C2	none (no result: FAS-TE inh, STEP block, Scp1 inh)
C#CCN(C[C@H]1[C@H](OC(=O)NCCCCCC)[C@H](OC(=O)NCCCCCC)C[C@@H](C(=O)OC)[C@H]1C(=O)OC)S(=O)(=O)c1ccc(C)cc1	none (no result: Scp1 inh)
CC(=O)Oc1ccc(N(C(C)=O)S(=O)(=O)c2ccc(C)c([N+](=O)[O-])c2)cc1	none
FC(F)(F)c1cnc(C(c2ccccn2)c2ncn[nH]2)c(Cl)c1 (configuration not stated)	none
Clc1ccc(CN=C2Nc3ccccc3CS2)cc1	none
CCc1nc2c(OCc3ccc(Cl)cc3Cl)cccn2c1N(C)C(=O)CC(C)C	none (no result: Scp1 inh)
NC(=S)N=Nc1c(O)cc(O)c2[nH]c(=O)ccc12	SUMO1 PPI mod 69.4, Scp1 inh 84.7
Cc1nc(SCC(=O)Nc2c(C)n(C)n(-c3ccccc3)c2=O)c(C#N)c(C)c1C	none
CCc1nnc(NS(=O)(=O)c2ccc(NC(=O)c3ccc(C#N)cc3)cc2)s1	none
CCCCN(C(=O)c1cc(S(=O)(=O)N2CCCCCC2)ccc1OC)c1ccccc1	SUMO1 PPI mod 59.9
CCC[n+]1c2ccccc2cc2ccccc21	Scp1 inh 55
CCCOc1c(Br)cc(C(=O)OCc2cc(=O)n3ccsc3n2)cc1OC	none
O=C(Nc1cc2c(oc1=O)CCCC2=O)c1ccc(Cl)cc1	Scp1 inh 68.0
COc1cc(C(C)=O)ccc1OCC(=O)Nc1ccc2nc(C)sc2c1	none
COc1ccccc1C(=O)Nc1ccc(Cc2ccncc2)cc1	none
Cc1c2cc(O)c(=O)cc-2oc2cc(O)c(O)cc12	Scp1 inh 71, LMPTP block 80
C#CCOCCOCCOCCNc1nc(N2CCN(C(=O)CCCCCCCCCCNC(=O)[C@H](CCCCN)n3cc(C)nn3)CC2)nc(N2CCN(C(=O)CCCCCCCCCCNC(=O)[C@@H]([C@H](C)CC)n3cc(CCCCCN)nn3)CC2)n1	SUMO1 PPI mod 50.7 (no result: Scp1 inh)
C[C@@]12C(=O)N(Cc3ccccc3)CC(=O)N1[C@H]1c3ccccc3OC[C@@H]1[C@@H]2c1ccccc1	none
CC1(C)C2CC[C@]3(C)C(CC=C4[C@@H]5C[C@@](C)(CO)[C@@H](O)C[C@]56C[C@@H](OC6=O)[C@]43C)[C@@]2(C)CC[C@@H]1O (some centres not stated)	none
CCN(CC(=O)Nc1ccccc1OC)C(=O)c1cc(S(=O)(=O)N2CCCCCC2)ccc1OC	none
CCOC(=O)c1ccc(Nc2sc(C(=O)c3cccc([N+](=O)[O-])c3)c(N)c2C#N)cc1	SUMO1 PPI mod 52.7
CCCSc1cc(NCCOC(C)=O)c([N+](=O)[O-])c2nonc12	none
O=C(O)CN1C(=O)/C(=C\c2cc(Br)ccc2OCc2ccc(Cl)cc2)SC1=S	SUMO1 PPI mod 61
NC(=O)c1ccc(NCCc2cccs2)cc1	SUMO1 PPI mod 39 (no result: Scp1 inh)
Cn1cnc(S(=O)(=O)N2CCCCC2c2cc(C(=O)Nc3ccc(F)c(Cl)c3)no2)c1 (configuration not stated)	none (no result: Scp1 inh)
CCn1cc(C(=O)O)c(=O)c2cc(F)c(N3CCN(C(=S)NC(=O)c4cccc(F)c4)CC3)cc21	LMPTP block 66
COc1ccc(-c2ccc3c(=O)cc(-c4ccsc4)oc3c2)cn1	none
COCCNc1nc(NCc2cc(-c3ccc(OC)cc3)no2)c2sccc2n1	LMPTP block 57 (no result: Scp1 inh)
CCn1cc(C(=O)O)c(=O)c2cc(F)c(N3CCN(C(=S)NC(=O)c4ccc(F)c(F)c4)CC3)cc21	LMPTP block 52
NC(=S)N=Nc1c(O)[nH]c2ccc(F)cc12	none
